Results from ChEMBL document CHEMBL4038341, “Optimization of Allosteric With-No-Lysine (WNK) Kinase Inhibitors and Efficacy in Rodent Hypertension Models” (J Med Chem, 2017).
pIC50, pKi: −log10 of the molar value. In brackets after ≈: the same amount, converted by molar mass. Activity calls are given as the source filed them. The calls are words filed in the database; no cut-off is given here.

Tests used:
[1] = target: T1, Serine/threonine-protein kinase WNK1 (Homo sapiens, UniProt Q9H4A3); test: Allosteric inhibition of recombinant human N-terminal GST-tagged WNK1 catalytic domain (1 to 491 residues) expressed in baculovirus expression system using fluorescein-labeled OSR1 peptide as substrate after 3 hrs by HTRF assay
[2] = Plasma concentration in human WNK1 transgenic FVB mouse at 30 mg/kg, po via gavage up to 7 hrs; format: ADME, organism-based
Outline: (§1)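 A separate cohort of human WNK1-overexpressing FVB mice was dosed 30 mg kg−1 p.o. Venous blood samples were taken over time to 7 h for plasma drug concentration. n = 3.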

[3] = target: T1, Serine/threonine-protein kinase WNK1; test: Allosteric inhibition of recombinant human N-terminal GST-tagged WNK1 catalytic domain (1 to 491 residues) expressed in baculovirus expression system using fluorescein-labeled OSR1 peptide as substrate after 3 hrs by mobility shift assay
[4] = Ratio of Cp in human WNK1 expressing transgenic FVB mouse at 30 mg/kg, po to IC50 for WNK1 (unknown origin) expressed in HEK293 cells
Outline: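 Separate PK cohort of FVB mice overexpressing human WNK1, given a single oral dose of 30 mg kg−1 (n = 3); venous blood sampled over time for plasma concentration. Plasma level compared against the cellular IC50 from AlphaLISA readout of WNK-mediated phosphorylation of exogenous OSR1 in HEK293 cells.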

[5] = AUC in Sprague-Dawley rat at 1.5 mg/kg, po measured up to 7 hrs post dose by HPLC analysis; format: ADME, organism-based; parameters: time < 7 hr, dose 1.5 mg/kg, route oral; settings: in vivo
[6] = Plasma concentration in human WNK1 transgenic FVB mouse at 30 mg/kg, po via gavage at 7 hrs post dose; format: ADME, organism-based; outline: as §1
[7] = Oral bioavailability in Sprague-Dawley rat at 1.5 mg/kg measured up to 7 hrs post dose by HPLC analysis; format: ADME, organism-based; settings: in vivo
[8] = Clearance in Sprague-Dawley rat at 0.5 mg/kg, iv measured up to 7 hrs post dose by HPLC analysis; format: ADME, organism-based; settings: in vivo
[9] = Cmax in Sprague-Dawley rat at 1.5 mg/kg, po measured up to 7 hrs post dose by HPLC analysis; format: ADME, organism-based; parameters: dose 1.5 mg/kg, route oral; settings: in vivo
[10] = Equilibrium solubility of compound at pH 6.8; format: physicochemical; settings: buffer
[11] = target: T1, Serine/threonine-protein kinase WNK1; test: Allosteric inhibition of WNK1 (unknown origin) expressed in HEK293 cells co-expressing flag-OSR1 assessed as reduction in sorbitol-stimulated OSR1 phosphorylation preincubated with compound for 2.5 hrs followed co-administration with sorbitol measured after 1 hr by AlphaLISA assay; format: cell-based
[12] = Half life in rat liver microsomes; format: ADME, microsome
[13] = target: Tyrosine-protein kinase Fer (Homo sapiens) (UniProt P16591); test: Inhibition of human FER (542 to 822 residues) expressed in bacterial expression system at 10 uM by kinomescan assay
Outline: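 KINOMEscan panel of 440 human kinases, with test compound screened at a single concentration of 10 μM. Read-out is percent inhibition. Hits above 35% inhibition are flagged.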

Rattus norvegicus [14] = test: Increase in heart rate in […] rat at 100 mg/kg, po measured for 7 hrs post dose; format: functional, organism-based; settings: tested as the 2H-labelled form
Rattus norvegicus [15] = test: Anti-hypertensive activity in […] rat assessed as induction of kaliuresis administered orally as single dose on day 2,3 and 4 measured for 7 hrs post dose; format: functional; settings: tested as the 2H-labelled form
Outline: (§2)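 Spontaneously hypertensive rats got single ascending oral doses on successive days (vehicle, then 10, 30, then 100 mg kg−1). Urine was collected in metabolic cages over 7 h for volume and sodium and potassium excretion. n = 4 per group, mean ± SEM, one-way ANOVA with Bonferroni post-test versus vehicle.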

Mus musculus [16] = test: Anti-hypertensive activity in human WNK1 transgenic FVB mouse assessed plasma concentration required for SBP reducing activity at 30 mg/kg, po via gavage measured after 7 hrs; format: functional, organism-based; settings: tested as the 2H-labelled form; outline: as §1
Rattus norvegicus [17] = test: Anti-hypertensive activity in SHR rat assessed as induction of diuresis administered orally as single dose on day 2,3 and 4 measured for 7 hrs post dose; format: functional; settings: tested as the 2H-labelled form; outline: as §2
Mus musculus [18] = test: Anti-hypertensive activity in po dosed human WNK1 transgenic FVB mouse assessed as reduction in blood pressure administered via gavage measured every 10 minutes for 15 seconds after 2 hrs; format: functional, organism-based; settings: tested as the 2H-labelled form
Outline: (§3)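 Conscious FVB mice overexpressing human WNK1, with implanted radiotelemetry devices, received single oral doses of 10, 30 or 100 mg kg−1. Systolic blood pressure was read as peak and time-weighted average against the 24 h before treatment. n = 4 per group, mean ± SEM, two-way ANOVA with Bonferroni post-test versus vehicle.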

Rattus norvegicus [19] = test: Anti-hypertensive activity in […] rat assessed as reduction in blood pressure at 100 mg/kg, po measured for 7 hrs post dose; format: functional, organism-based; settings: tested as the 2H-labelled form
Rattus norvegicus [20] = test: Anti-hypertensive activity in […] rat assessed as reduction in total peripheral resistance at 100 mg/kg, po measured for 7 hrs post dose; format: functional, organism-based; settings: tested as the 2H-labelled form
[21] = target: Tyrosine-protein kinase BTK (Homo sapiens) (UniProt Q06187); test: Inhibition of human full length BTK expressed in mammalian expression system at 10 uM by kinomescan assay
Outline: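 Binding panel of 440 human kinases (KINOMEscan) at a 10 μM screening concentration. Percent inhibition per kinase, with >35% inhibition flagged as significant.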

Rattus norvegicus [22] = test: Anti-hypertensive activity in […] rat assessed as reduction in stroke volume at 100 mg/kg, po measured for 7 hrs post dose; format: functional, organism-based; settings: tested as the 2H-labelled form
Mus musculus [23] = test: Anti-hypertensive activity in po dosed human WNK1 transgenic FVB mouse assessed as reduction in blood pressure administered via gavage measured every 10 minutes for 15 seconds after 6 to 12 hrs; format: functional, organism-based; settings: tested as the 2H-labelled form; outline: as §3
Rattus norvegicus [24] = test: Anti-hypertensive activity in […] rat assessed as induction of natriuresis administered orally as single dose on day 2,3 and 4 measured for 7 hrs post dose; format: functional; settings: tested as the 2H-labelled form; outline: as §2
Rattus norvegicus [25] = test: Anti-hypertensive activity in […] rat assessed as induction of natriuresis at 10 mg/kg, po administered as single dose on day 2,3 and 4 measured for 7 hrs post dose; format: functional, organism-based; outline: as §2
Rattus norvegicus [26] = test: Anti-hypertensive activity in […] rat assessed as induction of diuresis at 10 mg/kg, po administered as single dose on day 2,3 and 4 measured for 7 hrs post dose; format: functional, organism-based; outline: as §2
Mus musculus [27] = test: Anti-hypertensive activity in human WNK1 transgenic FVB mouse assessed as reduction in systolic blood pressure at 30 mg/kg, po via gavage measured every 10 minutes for 15 seconds; format: functional, organism-based
Outline: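 Conscious FVB mice transgenic for human WNK1, fitted with implanted radiotelemetry devices, received single oral doses. Systolic blood pressure was expressed as peak and time-weighted average change against the 24 h pre-dose baseline. Heart rate was also monitored. n = 4 per group, mean ± SEM, two-way ANOVA with Bonferroni post-test versus vehicle. Plasma exposure was measured in a separate cohort (n = 3).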

[28] = target: T1, Serine/threonine-protein kinase WNK1; test: Non-competitive inhibition of recombinant human N-terminal GST-tagged WNK1 (1 to 491 residues) expressed in baculovirus expression system using fluorescein-labeled OSR1 peptide as substrate measured every 3 mins from 90 to 250 mins in presence of varying concentration of ATP by Michaelis-Menten plot-based analysis

T1 sequence (Q9H4A3 whole entry, the tested form may be a part): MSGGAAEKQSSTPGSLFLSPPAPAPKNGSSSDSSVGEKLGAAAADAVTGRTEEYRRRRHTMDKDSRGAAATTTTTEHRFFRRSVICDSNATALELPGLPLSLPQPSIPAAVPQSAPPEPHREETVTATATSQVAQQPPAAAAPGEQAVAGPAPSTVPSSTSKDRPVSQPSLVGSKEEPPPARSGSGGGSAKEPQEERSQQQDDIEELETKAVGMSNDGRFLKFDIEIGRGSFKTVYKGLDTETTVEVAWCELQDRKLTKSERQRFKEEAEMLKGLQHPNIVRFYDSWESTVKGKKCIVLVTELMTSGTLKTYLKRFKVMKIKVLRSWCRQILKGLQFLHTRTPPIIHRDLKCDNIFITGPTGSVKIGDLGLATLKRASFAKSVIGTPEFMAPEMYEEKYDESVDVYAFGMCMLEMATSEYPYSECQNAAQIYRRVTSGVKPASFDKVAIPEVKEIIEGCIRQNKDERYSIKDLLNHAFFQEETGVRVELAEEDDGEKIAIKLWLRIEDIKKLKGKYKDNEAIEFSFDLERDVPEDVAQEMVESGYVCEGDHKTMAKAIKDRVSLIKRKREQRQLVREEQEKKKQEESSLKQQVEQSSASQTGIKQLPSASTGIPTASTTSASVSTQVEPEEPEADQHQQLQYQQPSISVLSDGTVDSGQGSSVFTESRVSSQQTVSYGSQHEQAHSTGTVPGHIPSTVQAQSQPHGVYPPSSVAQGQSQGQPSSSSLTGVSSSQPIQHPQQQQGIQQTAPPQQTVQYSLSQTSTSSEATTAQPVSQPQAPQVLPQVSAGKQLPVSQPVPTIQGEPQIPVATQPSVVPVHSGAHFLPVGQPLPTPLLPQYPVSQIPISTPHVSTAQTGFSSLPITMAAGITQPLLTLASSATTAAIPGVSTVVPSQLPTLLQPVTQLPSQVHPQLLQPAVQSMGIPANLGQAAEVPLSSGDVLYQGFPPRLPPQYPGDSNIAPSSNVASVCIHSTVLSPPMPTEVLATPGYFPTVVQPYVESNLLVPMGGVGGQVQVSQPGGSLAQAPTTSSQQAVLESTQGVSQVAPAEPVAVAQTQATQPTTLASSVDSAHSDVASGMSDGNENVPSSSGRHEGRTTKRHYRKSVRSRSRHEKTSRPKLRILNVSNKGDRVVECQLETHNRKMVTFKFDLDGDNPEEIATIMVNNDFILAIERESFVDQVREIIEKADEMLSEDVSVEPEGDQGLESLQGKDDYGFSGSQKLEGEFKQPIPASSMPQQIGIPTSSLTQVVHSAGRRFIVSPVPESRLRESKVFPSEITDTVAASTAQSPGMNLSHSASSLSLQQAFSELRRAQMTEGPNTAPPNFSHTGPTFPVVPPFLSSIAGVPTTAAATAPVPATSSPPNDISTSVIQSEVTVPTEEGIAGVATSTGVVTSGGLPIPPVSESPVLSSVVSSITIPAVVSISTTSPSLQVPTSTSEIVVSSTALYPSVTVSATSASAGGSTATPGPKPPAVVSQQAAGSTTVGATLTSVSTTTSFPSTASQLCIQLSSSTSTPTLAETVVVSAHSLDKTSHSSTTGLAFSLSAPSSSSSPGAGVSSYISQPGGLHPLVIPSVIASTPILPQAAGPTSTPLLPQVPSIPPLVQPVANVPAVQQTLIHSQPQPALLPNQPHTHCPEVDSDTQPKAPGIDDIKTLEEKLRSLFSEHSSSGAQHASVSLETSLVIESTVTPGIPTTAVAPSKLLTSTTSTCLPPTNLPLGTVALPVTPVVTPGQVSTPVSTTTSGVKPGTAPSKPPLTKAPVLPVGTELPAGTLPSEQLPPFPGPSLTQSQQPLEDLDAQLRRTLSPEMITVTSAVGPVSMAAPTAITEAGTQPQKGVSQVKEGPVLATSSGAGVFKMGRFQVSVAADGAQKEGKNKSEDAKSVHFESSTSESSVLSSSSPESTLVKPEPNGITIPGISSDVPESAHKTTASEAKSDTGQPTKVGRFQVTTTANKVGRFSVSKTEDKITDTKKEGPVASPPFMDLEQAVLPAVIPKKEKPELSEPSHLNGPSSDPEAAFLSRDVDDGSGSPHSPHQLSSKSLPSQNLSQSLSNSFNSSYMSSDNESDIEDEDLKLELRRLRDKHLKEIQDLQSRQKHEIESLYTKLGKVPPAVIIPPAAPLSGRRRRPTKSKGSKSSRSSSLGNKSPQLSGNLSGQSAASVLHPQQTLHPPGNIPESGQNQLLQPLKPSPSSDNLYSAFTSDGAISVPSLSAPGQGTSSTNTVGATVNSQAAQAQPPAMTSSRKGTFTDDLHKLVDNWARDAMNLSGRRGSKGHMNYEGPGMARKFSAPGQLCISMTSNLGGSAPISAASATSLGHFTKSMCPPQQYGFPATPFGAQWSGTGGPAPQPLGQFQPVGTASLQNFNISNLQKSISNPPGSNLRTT
Sequence of Tyrosine-protein kinase Fer (Homo sapiens) (P16591 whole entry, looked up, the tested form may be a part): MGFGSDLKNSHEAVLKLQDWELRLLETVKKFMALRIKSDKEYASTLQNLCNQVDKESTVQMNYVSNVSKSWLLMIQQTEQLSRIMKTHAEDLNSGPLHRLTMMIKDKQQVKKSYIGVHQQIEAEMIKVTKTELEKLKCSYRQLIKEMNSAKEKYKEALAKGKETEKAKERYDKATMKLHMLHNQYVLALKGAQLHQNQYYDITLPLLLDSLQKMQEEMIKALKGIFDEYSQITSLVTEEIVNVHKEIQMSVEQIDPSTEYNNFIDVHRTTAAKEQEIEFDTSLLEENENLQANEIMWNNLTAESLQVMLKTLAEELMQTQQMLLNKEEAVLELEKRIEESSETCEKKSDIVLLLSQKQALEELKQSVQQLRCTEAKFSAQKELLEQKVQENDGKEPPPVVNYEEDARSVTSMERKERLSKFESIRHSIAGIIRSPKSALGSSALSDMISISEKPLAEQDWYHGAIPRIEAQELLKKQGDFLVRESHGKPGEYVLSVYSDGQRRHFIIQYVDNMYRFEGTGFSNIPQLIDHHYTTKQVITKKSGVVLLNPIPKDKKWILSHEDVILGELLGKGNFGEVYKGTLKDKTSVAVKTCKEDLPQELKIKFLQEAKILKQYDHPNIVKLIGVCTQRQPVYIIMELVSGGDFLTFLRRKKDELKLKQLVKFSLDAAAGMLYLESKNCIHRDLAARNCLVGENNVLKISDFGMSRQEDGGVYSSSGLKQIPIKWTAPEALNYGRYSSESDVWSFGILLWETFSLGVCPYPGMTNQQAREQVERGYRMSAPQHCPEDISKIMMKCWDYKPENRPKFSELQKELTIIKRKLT
Sequence of Tyrosine-protein kinase BTK (Homo sapiens) (Q06187 whole entry): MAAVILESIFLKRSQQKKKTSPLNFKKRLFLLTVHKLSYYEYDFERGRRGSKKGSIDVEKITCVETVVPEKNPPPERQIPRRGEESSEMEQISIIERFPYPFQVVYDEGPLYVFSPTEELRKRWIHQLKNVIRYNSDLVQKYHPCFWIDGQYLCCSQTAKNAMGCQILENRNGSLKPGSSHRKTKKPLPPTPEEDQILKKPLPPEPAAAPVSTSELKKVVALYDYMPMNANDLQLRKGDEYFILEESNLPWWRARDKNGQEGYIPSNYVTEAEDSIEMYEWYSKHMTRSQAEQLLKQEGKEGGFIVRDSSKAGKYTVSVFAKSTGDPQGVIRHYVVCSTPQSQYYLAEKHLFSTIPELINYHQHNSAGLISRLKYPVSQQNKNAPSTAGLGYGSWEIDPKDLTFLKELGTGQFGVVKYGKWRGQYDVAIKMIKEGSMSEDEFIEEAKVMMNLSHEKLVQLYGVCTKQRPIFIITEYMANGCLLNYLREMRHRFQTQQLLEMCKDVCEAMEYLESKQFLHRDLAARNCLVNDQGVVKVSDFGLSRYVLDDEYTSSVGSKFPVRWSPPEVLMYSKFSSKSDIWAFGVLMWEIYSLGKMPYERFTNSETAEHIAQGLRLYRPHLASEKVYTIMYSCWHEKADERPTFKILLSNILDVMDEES

Q: With `COc1cccc(-c2cc(-n3cc(CNCC4CCCCC4)c4cc(F)ccc43)ccn2)c1` as the compound, how does the pIC50 [1] read?
A: 7.41

Q: Which results are given for `[2H]C([2H])([2H])Nc1nc(-c2cc(C(=O)N3CCN(Cc4ccc(Cl)cc4)CC3)c(Cl)cn2)cs1`?
A: concentration at 7 h [2]: 1000 nM; pIC50 [3]: 8.22; Ratio [4]: 3; AUC at 7 h [5]: 0.811 µM·h; concentration at 7 h [6]: 1000 nM; bioavailability [7]: 45%; clearance [8]: 24 mL/min/kg; Cmax [9]: 308 nM; solubility thermodynamic [10]: 19 µM (≈ 8.84 µg/mL); pIC50 [11]: 6.23; half-life [12]: 15 min

Q: With `COc1cccc(-c2cc(C(=O)N3CCN(Cc4ccccc4)CC3)c3ccccc3n2)c1` as the compound, how does the pIC50 [3] read?
A: 6.21

Q: With `COc1cccc(-c2cc(-n3cc(CNCC4CCCCC4)c4ccccc43)ccn2)c1` as the compound, how does the pIC50 [3] read?
A: 7.22

Q: For `CNc1nc(-c2cc(C(=O)N3CCN(Cc4ccc(Cl)cc4)CC3)c(Cl)cn2)cs1`, which inhibition [13] is on record?
A: Active

Q: And the Activity (Rattus norvegicus [14])?
A: Active

Q: What about the Activity (Rattus norvegicus [15]) of the same compound?
A: Dose-dependent effect

Q: What about the pIC50 [3] of the same compound?
A: 8.40

Q: And the Cp (Mus musculus [16])?
A: > 2 µM

Q: What about the AUC at 7 h [5] of the same compound?
A: 0.279 µM·h

Q: What about the bioavailability [7] of the same compound?
A: 21%

Q: And the Activity (Rattus norvegicus [17])?
A: Dose-dependent effect

Q: And the Activity (Mus musculus [18])?
A: Dose-dependent effect

Q: And the clearance [8]?
A: 36 mL/min/kg

Q: And the Cmax [9]?
A: 113 nM

Q: What about the solubility thermodynamic [10] of the same compound?
A: 55 µM (≈ 25.4 µg/mL)

Q: What about the pIC50 [11] of the same compound?
A: 6.45

Q: What about the Activity (Rattus norvegicus [19]) of the same compound?
A: Active

Q: And the Activity (Rattus norvegicus [20])?
A: Active

Q: What about the inhibition [21] of the same compound?
A: Active

Q: And the Activity (Rattus norvegicus [22])?
A: Active

Q: And the Activity (Mus musculus [23])?
A: Dose-dependent effect

Q: And the half-life [12]?
A: 13 min

Q: And the Activity (Rattus norvegicus [24])?
A: Dose-dependent effect

Q: With `CNc1nc(-c2ccc3c(c2)CCN3C(=O)c2ccccc2OCc2ccc(Cl)cc2)cs1` as the compound, how does the pIC50 [3] read?
A: 6.38

Q: And the AUC at 7 h [5]?
A: 0.014 µM·h

Q: What about the bioavailability [7] of the same compound?
A: 1.4%

Q: What about the clearance [8] of the same compound?
A: 108 mL/min/kg

Q: And the Cmax [9]?
A: 2 nM

Q: With `COc1cccc(-c2cc(C(=O)N(C)[C@@H]3CCN(Cc4ccc(Cl)cc4)C3)c3ccccc3n2)c1` as the compound, how does the pIC50 [3] read?
A: 6.12

Q: For `N=C(N)NC(=O)c1nc(Cl)c(N)nc1N`, which Activity (Rattus norvegicus [25]) is on record?
A: Active

Q: What about the Activity (Rattus norvegicus [26]) of the same compound?
A: Active

Q: With `COc1cccc(-c2cc(C(=O)N3CCN(Cc4ccc(Cl)cc4)CC3)ccn2)c1` as the compound, how does the pIC50 [3] read?
A: 6.01

Q: With `c1ccc(-c2cccc(-n3cc(CNCC4CCCCC4)c4ccccc43)c2)cc1` as the compound, how does the pIC50 [3] read?
A: 5.67

Q: With `COc1cccc(-c2cc(-n3cc(CNCC(C)C)c4ccccc43)c(C)cn2)c1` as the compound, how does the pIC50 [3] read?
A: 7.02

Q: What about the Activity (Mus musculus [27]) of the same compound?
A: Active

Q: What about the solubility thermodynamic [10] of the same compound?
A: 550 µM (≈ 220 µg/mL)

Q: What about the pIC50 [11] of the same compound?
A: 5.86

Q: And the half-life [12]?
A: 15 min

Q: With `CNc1nc(-c2cc(C(=O)N3CCN(Cc4ccc(Cl)cc4)CC3)ccn2)cs1` as the compound, how does the pIC50 [3] read?
A: 6.97

Q: With `COc1cccc(-c2cccc(-n3cc(CNCC4CCCCC4)c4ccccc43)c2)c1` as the compound, how does the pIC50 [3] read?
A: 6.79

Q: What about the pKi [28] of the same compound?
A: 7.49
